In the array DNA melting data of Ke et al. (doi:10.1101/2024.01.08.574731):

Legend:
[1] = folding enthalpy; higher = less favourable; fluorescence melt of hairpins on a sequencing array, two-state fit; details: sodium 0.088 M
How it was run: (§1)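 With Cy3 and quencher oligos annealed, library hairpins on a sequenced MiSeq flow cell were imaged for Cy3 fluorescence in 50 mM Na-HEPES pH 8.0, 25 mM NaCl, in 2.5 °C steps up to 60 °C. Melting temperature and folding enthalpy were derived from bootstrapped two-state fits of signals normalised to pre-quench Cy3 and to control constructs. Four replicates were combined by inverse variance, with fitted temperatures raised by 9.35 °C to match UV melts.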

[2] = melting temperature; fluorescence melt of hairpins on a sequencing array, two-state fit, raised by 9.35 °C to match UV melts; details: sodium 0.088 M
How it was run: as §1

| Sequence | folding enthalpy [1] | Tm [2] |
| --- | --- | --- |
| GATCATCGGTATGATC ((((((....)))))) | -34.2 kcal/mol | 46.5 °C |
| GATCCAGCGCTGGATC ((((((....)))))) | -54.5 kcal/mol | 60.1 °C |
| GGCCGCGAAAGCGATGCC ((((((....)))..))) | -25.2 kcal/mol | 59.3 °C |
| GCCCTGCGAAAGCCTGGC (((..((....))..))) | -16.2 kcal/mol | 45.5 °C |
| GGAAATCGAAAGATCTCC (((.(((....))).))) | -26.1 kcal/mol | 34.9 °C |
| GCGTCCGAAAGGAATCGC ((((((....)))..))) | -22.6 kcal/mol | 47.8 °C |
| GTTTAGCGAAAGCTGAAC (((.(((....))).))) | -30.4 kcal/mol | 51.3 °C |
| GGTGAAGGAAACTTCGCC ((.((((....)))).)) | -45.2 kcal/mol | 52.6 °C |
| GCGCTCGGAAACGAGCAC (.(((((....))))).) | -10.4 kcal/mol | 51.5 °C |
| ACATGGAAACATGT (((((....))))) | -19.7 kcal/mol | 45 °C |
| GCTTAGGGAAACCTAGGC ((.((((....)))).)) | -34.1 kcal/mol | 44.4 °C |
| GTATTGGGAAACTAATAC (((((.(....).))))) | -22.2 kcal/mol | 34.8 °C |
| GGTATAGGAAACTGTACC ((((.((....)).)))) | -31.3 kcal/mol | 43 °C |
| GATCCCCCCCGGGATC ((((((....)))))) | -38.5 kcal/mol | 57.2 °C |
| GTCTACACGAAAGTGGAC (((..(((....)))))) | -14.1 kcal/mol | 37.2 °C |
| GTGATACCGAAAGGTCAC (((..(((....)))))) | -19.5 kcal/mol | 41.9 °C |
| GGTCAAGGAAACTTGATC (.(((((....))))).) | -34.1 kcal/mol | 42.1 °C |
| CGCGGACCTTCCGCG ((((((...)))))) | -28.5 kcal/mol | 69.2 °C |
| GAGGATGGAAACACCCTC ((((.((....)).)))) | -32.6 kcal/mol | 38.1 °C |
| GGGTCCGAAAGGAACCCC ((((((....)))..))) | -13.9 kcal/mol | 61.7 °C |
| GATTCTGGAAACAGAATC (((((((....))))))) | -43.9 kcal/mol | 55 °C |
| GCATGTGGAAACATGTGC (((..((....))..))) | -31.6 kcal/mol | 49.6 °C |
| GTAACGGGAAACTGTTAC (((((.(....).))))) | -30.4 kcal/mol | 46.3 °C |

| Sequence | folding enthalpy [1] | Tm [2] |
| --- | --- | --- |
| GGGCTCGAAAGAGCGCCC ((((((....)))..))) | -10.7 kcal/mol | 56.6 °C |
| GTTCGAGGAAACCCGAAC (((((.(....).))))) | -29.9 kcal/mol | 47 °C |
| GATCTTATAAAGATC ((((((...)))))) | -29.4 kcal/mol | 44 °C |
| GCACCTGGAAACAGGCGC ((.((((....)))).)) | -46.8 kcal/mol | 53.5 °C |
| GACCCGCGAAAGCGGTC (((.(((....)))))) | -10 kcal/mol | 52.1 °C |
| GCAAAGCGAAAGCTTGGC ((.((((....)))).)) | -38.7 kcal/mol | 62.9 °C |
| GAGCCCGAAAGGGTCCTC ((((((....)))..))) | -13.2 kcal/mol | 42.5 °C |
| GTATCTGGAAACAGACAC ((.((((....)))).)) | -26.2 kcal/mol | 30.7 °C |
| GAATAAGGAAACTTGTTC (((.(((....))).))) | -17 kcal/mol | 29.6 °C |
| GCAGGCGAAAGCCGTTGC ((((((....)))..))) | -12.6 kcal/mol | 53.7 °C |
| GTATCCGGAAACAGATAC (((((.(....).))))) | -23.4 kcal/mol | 31.7 °C |
| GTAAACGGAAACGTTTGC (.(((((....))))).) | -26.1 kcal/mol | 48.5 °C |
| GCGGTTGTCCGC ((((....)))) | -23.5 kcal/mol | 58.6 °C |
| GGTCTAGGAAACCAGACC (((((.(....).))))) | -35.1 kcal/mol | 45 °C |
| GGGACATCGAAAGATCCC (((..(((....)))))) | -18.5 kcal/mol | 36.1 °C |
| GATCAAAAACTTGATC ((((((....)))))) | -26.5 kcal/mol | 34.9 °C |
| GACGTTGGAAACAGCGTC ((((.((....)).)))) | -39.6 kcal/mol | 52.1 °C |
| GTACAGCGAAAGCTTAC (((.(((....)))))) | -13.1 kcal/mol | 38.1 °C |
| GGTCAGGGAAACCTAACC (((.(((....))).))) | -24.6 kcal/mol | 33.6 °C |
| GGGGACGAAAGTCTGCCC ((((((....)))..))) | -14.4 kcal/mol | 44.1 °C |
| GCAAGGCGAAAGCGATGC (((..((....))..))) | -11.4 kcal/mol | 53.4 °C |
| GGAACGCGAAAGCGTCC (((.(((....)))))) | -13.4 kcal/mol | 53.8 °C |
| GCAAGCGGAAACGCTTAC (.(((((....))))).) | -13.4 kcal/mol | 41.2 °C |

| Sequence | folding enthalpy [1] | Tm [2] |
| --- | --- | --- |
| GCGAAGCGAAAGCATGGC ((.(.((....)).).)) | -5.07 kcal/mol | 40 °C |
| GCGTACGCGAAAGCGCGC (((..(((....)))))) | -16.8 kcal/mol | 58.5 °C |
| GTCGGTACGAAAGTAGAC (((..(((....)))))) | -10.7 kcal/mol | 31.9 °C |
| GTCCGCCGAAAGGCGAC (((.(((....)))))) | -9.54 kcal/mol | 52.5 °C |
| GATATAACGAAAGTTATC (((..(((....)))))) | -15.6 kcal/mol | 30.6 °C |
| GCCGTGCGAAAGCAGGC (((.(((....)))))) | -23.7 kcal/mol | 68.2 °C |
| GTCAGATCGAAAGATGAC (((..(((....)))))) | -22.2 kcal/mol | 38.1 °C |
| GGGTAAGGAAACTTATCC ((.((((....)))).)) | -29.2 kcal/mol | 40.1 °C |
| GTTACACGAAAGTGCAAC (((.(((....))).))) | -23.6 kcal/mol | 44.7 °C |
| GACTCTCCGAAAGGAGTC (((..(((....)))))) | -9.54 kcal/mol | 35.3 °C |
| GCGACAAATCGC ((((....)))) | -16.5 kcal/mol | 43.6 °C |
| CGAAGCGGAAACGCTCG (((.(((....)))))) | -22.7 kcal/mol | 53.5 °C |
| GTAGGTGGAAACGCTTAC (((.(.(....).).))) | -23 kcal/mol | 31.4 °C |
| GATCGTTCCGACGATC ((((((....)))))) | -40.9 kcal/mol | 56.1 °C |
| GCGGAAGCCGC ((((...)))) | -15.7 kcal/mol | 55.8 °C |
| GCAAACGAAAGTTACTGC ((((((....)))..))) | -13.3 kcal/mol | 27.3 °C |
| GAGTGCGGAAACACACCC (.(((.(....).))).) | -15.5 kcal/mol | 28.1 °C |
| GAGACGGCGAAAGCCCTC (((..(((....)))))) | -6.29 kcal/mol | 34.5 °C |
| GTGCTGTCGAAAGACCAC (((..(((....)))))) | -13.1 kcal/mol | 45.4 °C |
| GCTGGCGAAAGCCTTAGC ((((((....)))..))) | -15.1 kcal/mol | 44.4 °C |
| GCCTTGCGAAAGCTACGC ((.(.((....)).).)) | -10.2 kcal/mol | 46.3 °C |
| GGGGGCGAAAGCCCACCC ((((((....)))..))) | -10.1 kcal/mol | 57.3 °C |
| GATCTCTAGGAGATC ((((((...)))))) | -39.1 kcal/mol | 52.9 °C |

| Sequence | folding enthalpy [1] | Tm [2] |
| --- | --- | --- |
| GTCTGCGAAAGCAGCGAC ((((((....)))..))) | -12.5 kcal/mol | 60.6 °C |
| GGCTTCGGAAACGAAACC ((.((((....)))).)) | -25.4 kcal/mol | 44.8 °C |
| GATCATAGATATGATC ((((((....)))))) | -33.6 kcal/mol | 47.3 °C |
| GCGCGCGAAAGCGCCCGC ((((((....)))..))) | -9.74 kcal/mol | 45.8 °C |
| CGCCCGGAAACGGTGCG ((((((....))).))) | -31.7 kcal/mol | 57.9 °C |
| GGTGGACGAAAGTCAACC (((.(((....))).))) | -40.3 kcal/mol | 56.6 °C |
| GTTACAGGAAACTGTAGC (.(((((....))))).) | -22.6 kcal/mol | 38.9 °C |
| GCGAAGCCGAAAGGCCGC (((..(((....)))))) | -20.2 kcal/mol | 58.8 °C |
| GCTCGTGGAAACGCGAGC (((((.(....).))))) | -47.9 kcal/mol | 63.2 °C |
| GTGAGCGGAAACGTTCGC (.((.((....)).)).) | -27.8 kcal/mol | 43.9 °C |
| GTATTCGAAAGAATTTAC ((((((....)))..))) | -12.2 kcal/mol | 27.5 °C |
| GATCTTCTCGAAGATC ((((((....)))))) | -39 kcal/mol | 51.8 °C |
| GACCTTGGAAACAGGGTC ((((.((....)).)))) | -31.5 kcal/mol | 47 °C |
| TTGCTGAAAAGCAA (((((....))))) | -16.2 kcal/mol | 49.2 °C |
| GCTAAGCGAAAGCTGCGC ((..(((....)))..)) | -21.1 kcal/mol | 58.3 °C |
| GCGGGGCGAAAGCACTGC ((.(.((....)).).)) | -24.7 kcal/mol | 65.5 °C |
| GAACAAGGAAACTTGTCC (.(((((....))))).) | -15.4 kcal/mol | 31.3 °C |
| GATGACCGAAAGGTATC (((.(((....)))))) | -16.6 kcal/mol | 34.7 °C |
| GCATGGCGAAAGCCTAGC ((..(((....)))..)) | -17.9 kcal/mol | 52.1 °C |
| ACAAAGAAATTTGT (((((....))))) | -6.26 kcal/mol | 22.5 °C |
| GCCGTCGAAAGACACGGC ((((((....)))..))) | -27.5 kcal/mol | 54.6 °C |
| GTCAGCGGAAACGTTGGC (.((.((....)).)).) | -26 kcal/mol | 42.2 °C |
| GGGATTGAAAAATCCC ((((((....)))))) | -43.6 kcal/mol | 55.8 °C |
